According to ChEMBL document CHEMBL4190337, “Design, Synthesis, and Antibacterial Activity of a Multivalent Polycationic Calix[4]arene-NO Photodonor Conjugate” (ACS Med Chem Lett, 2017):
Calls of active or inactive are those of the source. The calls are words filed in the database; no cut-off is given here.

Key:
[1] = Drug metabolism in MeOH/PBS solution assessed as […] release by measuring shift in maximum absorption wavelength at 40 uM irradiated with 60 mW laser light by UV-vis absorption spectra analysis; type: functional
Staphylococcus aureus [2] = test: Bactericidal activity against Staphylococcus aureus ATCC 6538 assessed as reduction in bacterial count at 0.25 mM after 30 mins under dark condition by time kill assay relative to control; type: functional; set-up: scale not given: the % may be the effect or the level left
Summary of the method: (§1)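 Time-kill assay with the agent at 0.25 mM final in 5% EtOH/PBS, made from a 0.5 mM solution in 10% EtOH/PBS. Samples ran in duplicate, kept in the dark or illuminated, alongside PBS and 5% EtOH/PBS vehicle controls. Viable bacteria were counted as CFU/mL at set times and expressed as % and log reduction.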

Escherichia coli [3] = test: Bactericidal activity against Escherichia coli ATCC 10536 assessed as log reduction in colony forming units at 0.25 mM irradiated with 450 mW xenon light after 30 mins by time kill assay; type: functional; summary of the method: as §1
Staphylococcus aureus [4] = test: Bactericidal activity against Staphylococcus aureus ATCC 6538 assessed as log reduction in colony forming units at 0.25 mM irradiated with 450 mW xenon light after 20 mins by time kill assay; type: functional; summary of the method: as §1
[5] = Drug metabolism in MeOH/PBS solution assessed as […] release at 40 uM irradiated with 60 mW laser light by amperometric detection assay; type: functional
Summary of the method: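 NO release was profiled in MeOH/PBS (20/80) at 40 µM under visible light irradiation (λexc = 405 nm), using an optically matched solution of a model NO photodonor for comparison.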

[6] = Cytotoxicity against human skin fibroblasts at 0.25 mM irradiated with 450 mW xenon light measured after 30 mins; settings: 0.5 h, 250 µM
Escherichia coli [7] = test: Bactericidal activity against Escherichia coli ATCC 10536 assessed as reduction in bacterial count at 0.25 mM after 30 mins under dark condition by time kill assay; type: functional, organism-based; summary of the method: as §1
Staphylococcus aureus [8] = test: Bactericidal activity against Staphylococcus aureus ATCC 6538 assessed as log reduction in colony forming units at 0.25 mM irradiated with 450 mW xenon light after 10 mins by time kill assay; type: functional; summary of the method: as §1
Escherichia coli [9] = test: Bactericidal activity against Escherichia coli ATCC 10536 assessed as reduction in colony forming units at 0.25 mM irradiated with 450 mW xenon light after 30 mins by time kill assay; type: functional; set-up: scale not given: the % may be the effect or the level left; summary of the method: as §1
Staphylococcus aureus [10] = test: Bactericidal activity against Staphylococcus aureus ATCC 6538 assessed as reduction in bacterial count at 0.25 mM irradiated with 450 mW xenon light after 20 mins by time kill assay relative to control; type: functional; set-up: scale not given: the % may be the effect or the level left; summary of the method: as §1
Staphylococcus aureus [11] = test: Bactericidal activity against Staphylococcus aureus ATCC 6538 assessed as reduction in bacterial count at 0.25 mM irradiated with 450 mW xenon light after 10 mins by time kill assay relative to control; type: functional; set-up: scale not given: the % may be the effect or the level left; summary of the method: as §1
Staphylococcus aureus [12] = test: Bactericidal activity against Staphylococcus aureus ATCC 6538 assessed as log reduction in colony forming units at 0.25 mM after 30 mins under dark condition by time kill assay; type: functional; summary of the method: as §1
Staphylococcus aureus [13] = test: Bactericidal activity against Staphylococcus aureus ATCC 6538 assessed as reduction in bacterial count at 0.25 mM irradiated with 450 mW xenon light up to 30 mins by time kill assay; type: functional, organism-based; summary of the method: as §1
[14] = Drug metabolism in MeOH/PBS solution assessed as […] release at 170 uM irradiated with 60 mW laser light by amperometric detection assay; type: functional
Summary of the method: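 NO release followed during continuous visible-light irradiation at λexc 405 nm of optically matched solutions in MeOH/PBS (20/80), with the model donor at 170 µM; release profile recorded over irradiation time.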

## C[N+](C)(CCO)CCCOc1c2cc(CNc3ccc([N+](=O)[O-])c(C(F)(F)F)c3)cc1Cc1cc(CNc3ccc([N+](=O)[O-])c(C(F)(F)F)c3)cc(c1O)Cc1cc(CNc3ccc([N+](=O)[O-])c(C(F)(F)F)c3)cc(c1OCCC[N+](C)(C)CCO)Cc1cc(CNc3ccc([N+](=O)[O-])c(C(F)(F)F)c3)cc(c1O)C2.[Br-].[Br-]
[1]
  Drug metabolism: Metabolite detected
Staphylococcus aureus [2]
  Activity: 98.9%
Escherichia coli [3]
  Activity: 1.2 log10CFU/ml
Staphylococcus aureus [4]
  Activity: >3.31 log10CFU/ml
[5]
  Drug metabolism: Metabolite detected
[6]
  Activity: < 15%
Escherichia coli [7]
  Activity: inactive
Staphylococcus aureus [8]
  Activity: 2.1 log10CFU/ml
Escherichia coli [9]
  Activity: 93.5%
Staphylococcus aureus [10]
  Activity: >99.95%
Staphylococcus aureus [11]
  Activity: 99.2%
Staphylococcus aureus [12]
  Activity: 1.96 log10CFU/ml
Staphylococcus aureus [13]
  Activity: Active

## NCCCNc1ccc([N+](=O)[O-])c(C(F)(F)F)c1
[14]
  Drug metabolism: Metabolite detected
